High-throughput results from PubChem BioAssay.
Tb hexokinase: T. brucei hexokinase 1 inhibition. recombinant TbHK1, G6PDH-coupled NADH A340. inhibition, % at 10 µM. hit rate 0.11% among 220,000;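 active = inhibition of 50% or more in the single-dose primary screen; inactive = inhibition below 50%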
Runt-SMMHC FRET: Runt domain-CBFb-SMMHC interaction inhibition. Cerulean-Runt/Venus-CBFb-SMMHC FRET ratio 530/480, 1 h. Q01196+Q13951. hit rate 0.74% among 220,000. AID 1434. inhibition, % at 20 µM;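 active = mean inhibition across duplicate retests at 20 µM reaching about 50%, limit read from the data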;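 note: 0% = DMSO wells and 100% = wells with excess untagged CBFb-SMMHC; inhibitors lower the FRET ratio by blocking Runt binding to CBFb-SMMHC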
RanGTP-Imp inh: disruptors of Ran-importin-beta complex formation – biochemical, FRET, CFP-Ran, YFP-importin-beta, homogeneous, primary screen; hit rate 1.1% among 300,000; inhibition, % (concentration not given with the values); cell-free CFP-Ran/YFP-importin-beta FRET ratio; AID 2216;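 active = more than half of the replicate wells show a fall in the fluorescence ratio signal beyond about 16%, limit read from the data, passing the limit was not always enough; inconclusive = exactly half of the replicate wells pass the set limit; inactive = fewer than half of replicates pass the limit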;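 note: 0% = DMSO wells and 100% = Ran loaded with GDP instead of GTP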
14-3-3 Bad inh: disrupts binding of bovine 14-3-3 zeta to phospho-Bad peptide; TR-FRET 14-3-3zeta/Dy647-pBad peptide displacement, 1 h; inhibition, % at 21.7 µM; P63103; hit rate 0.71% among 220,000;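 active = inhibition above about 70%, limit read from the data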;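 note: 0% = full 14-3-3 plus peptide FRET controls and 100% = background without 14-3-3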
Target sequence (P63103 whole entry, looked up): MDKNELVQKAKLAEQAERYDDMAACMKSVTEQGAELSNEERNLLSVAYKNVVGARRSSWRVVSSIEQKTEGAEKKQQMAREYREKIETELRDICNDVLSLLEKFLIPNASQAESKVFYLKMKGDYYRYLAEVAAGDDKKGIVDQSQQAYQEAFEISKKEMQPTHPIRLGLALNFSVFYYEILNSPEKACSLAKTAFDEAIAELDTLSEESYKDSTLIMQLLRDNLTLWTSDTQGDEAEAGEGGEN
Hck Nef HTS: human Hck-Nef kinase inhibition; P08631; Recombinant Hck-YEEI plus Nef, Z-Lyte FRET kinase assay; inhibition, % at 20 µM; hit rate 0.68% among 220,000;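 active = Hck-Nef kinase inhibition above about 50%, limit read from the data; inactive = inhibition below that limit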;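 note: 0% = DMSO with Hck plus Nef and 100% = Hck alone without Nef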
Runt-CBFb FRET: inhibitors of human RUNX1 Runt domain binding to CBFb. Q01196+Q13951. Cerulean-Runt/Venus-CBFb FRET ratio 530/480, 1 h. inhibition, % at 20 µM. hit rate 0.46% among 220,000;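 active = inhibition over about 50% at 20 µM in the single-dose screen, limit read from the data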;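 note: 0% = DMSO wells and 100% = excess unlabeled CBFb competitor control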
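Reagent – Venus-CBFb binding partner, 100 nM · Assay system – Cerulean-tagged RUNX1 Runt domain (FRET donor) fusion protein · Input – 100 nM per protein · Incubation – two 1 h room-temperature incubations shielded from light · Measured by – FRET fluorescence · Medium – Tris buffer pH 7.5 with salts and BSA · Benchmarks – unlabeled CBFb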
Active calls of the source: *; u = inconclusive; x = not tested or not shown; [ ] = another dose, or the depositor's remark. Most compounds without a hit are left out; they make up all but 2.2% or so of the library.

SMILES	Tb hexokinase	Runt-SMMHC FRET	RanGTP-Imp inh	14-3-3 Bad inh	Hck Nef HTS	Runt-CBFb FRET
O=C(NNC(=S)Nc1ccccc1)C1CCCCC1	1.3	-0.5	178.1*	-6.6	-1.0	1.4
COc1ccc(-c2nnc(SCC(=O)c3cc(C)n(Cc4cccs4)c3C)o2)cc1	2.7	-3.5	-1.2	74.7*	6.9	6.9
CCN(c1cccc(C)c1)S(=O)(=O)c1cc2c3c(c1)CCN3C(=O)CC2	x	x	-3.4	x	x	x
NNC(=O)COc1ccc2oc3c(c2c1)CCCC3	x	x	5.8	x	x	x
COc1cc(/C=C2\SC(=O)N(CCNC(=O)c3sc4cc(F)ccc4c3Cl)C2=O)cc(OC)c1OC	-26.0	-54.0	1.3	-1.1	54.8*	-21.2
O=C(Nc1nc(-c2ccccc2)cs1)c1cccc([N+](=O)[O-])c1	0.3	-6.7	0.7	-5.0	0.2	0.7
CCC(NC(=O)Cc1c(C)c2cc3c(cc2oc1=O)OC(C)(C)CC3)C(=O)O (stereo not given)	x	x	0.5	x	x	x
CCOc1ccccc1CN1CCN(S(=O)(=O)CC)CC1	1.8	-3.5	-0.1	94.5*	1.3	-0.9
COc1ccc(N2CCN(C(c3cccs3)C(C)NS(C)(=O)=O)CC2)cc1 (stereo not given)	2.0	1.1	-1.0	-8.7	17.2	2.3
CC1CC1c1ccc(/C=C(\C#N)C(=O)Nc2ccc(Cl)cc2Cl)o1 (stereo not given)	-11.5	-84.1	39.6*	4.2	2.7	-24.9
CCn1c(C)nc2cc(C(=O)N/N=C/c3cccc(OC)c3O)ccc21	-13.5	5.5	2.5	-15.1	-48.0	2.9
CCCCn1nc(NC(=O)CC(C)C)c2cc3cc(OC)ccc3nc21	x	x	83.6*	x	x	x
NN1C(=O)/C(=C2/Sc3ccccc3N2CCCS(=O)(=O)O)SC1=S	x	x	13.7	x	x	x
CCN(CC)CCCNC(=O)CCC(=O)Nc1ccc2nc(N3CCC(C)CC3)cc(C)c2c1	-10.9	-13.6	-4.1	0.6	87.6*	-4.8
[O-]/C(=C(\C(=S)Nc1cccc2ccccc12)[n+]1ccccc1)c1cccs1	-14.9	7.7	1.3	84.4*	42.7	31.4
CCOC(=O)c1cccc(Nc2nc(C)cc(C)n2)c1	0.6	0.0	x	70.8*	0.1	-2.6
O=C(/C=C/c1ccccc1)c1ccccn1	-6.2	21.9	22.5*	-12.4	1.1	21.4
CCCCCn1c(=NC(C)=O)c(C#N)cc2c(=O)n3ccccc3nc21	0.9	42.1	108.2*	x	34.0	16.2
N#CC1=C(N)SC(N)=C(C#N)C1CCC1CCCCC1	2.8	35.0	50.5*	-8.0	3.7	21.9
CCCNC(=O)c1ccc(N2CCC3(CC2)CC(c2cccc(Br)c2)=NO3)c(NC(=O)c2ccc(Cl)c([N+](=O)[O-])c2)c1	x	x	1.0	x	x	x
O=C1C(=Cc2ccc(Br)o2)C(=O)c2ccccc21	11.4	16.1	x	88.8*[fluorescence artefact?]	26.0	27.6
Cc1ccccc1OCCC(=O)Nc1ccccc1C(=O)NC1CC1	x	x	4.1	x	x	x
c1ccc(CCNc2ccnc3cc4ccccc4cc23)cc1	5.1	92.9*	151.9*	31.7	156.0*	36.5
C#CCOCCOCCOCCNc1nc(N2CCN(C(=O)Cn3cc(CCCN=C(N)N)nn3)CC2)nc(N2CCN(C(=O)Cn3cc(CCCN=C(N)N)nn3)CC2)n1	7.7	-1.6	x	87.7*	-6.2	1.8
Cc1ccc(-n2nc(C)c(NS(=O)(=O)c3ccccc3)c2C)cc1C	-0.1	1.5	36.3*	-1.6	-2.3	-0.6
SMILES	Tb hexokinase	Runt-SMMHC FRET	RanGTP-Imp inh	14-3-3 Bad inh	Hck Nef HTS	Runt-CBFb FRET
Cc1ccc(CNC(=O)C(CC(C)C)OC(=O)c2ccco2)cc1 (stereo not given)	x	x	3.7	x	x	x
Cc1nnc2n1NC(c1ccc(Cl)cc1)C(C(=O)N(C)C1CCCCC1)S2 (stereo not given)	-9.7	4.8	u	127.4*[fluorescence artefact?]	-0.1	-1.2
CNC(=O)CN(C)S(=O)(=O)c1ccc(F)cc1	3.7	4.0	-4.1	-4.0	-1.2	0.8
N=c1c(S(=O)(=O)c2ccccc2)cc2c(=O)n3ccccc3nc2n1CCN1CCOCC1	-2.0	x	x	x	23.8	x
O=C(Nc1ccc(-c2nc3ccc(NC(=O)c4cccs4)cc3[nH]2)cc1)c1cccs1	-92.2	-41.0	-6.5	81.8*[fluorescence artefact?]	-5.2	-29.8
CC(C)n1cc(/C=N/NC(=O)COc2cccc3cccnc23)c2ccccc21	-22.5	-14.4	2.5	53.7	74.2*	-4.7
Cc1ccc(S(=O)(=O)C(C#N)c2nc3ccccc3nc2OC(C)C)cc1 (stereo not given)	-4.1	-23.0	6.0	22.1	-0.1	-2.6
S=C(NCC1CCCO1)N1CCN(Cc2ccccc2)CC1 (stereo not given)	-3.3	2.1	0.5	70.4*	15.7	-0.1
CCCCCCOc1ccc(/C=c2\s/c(=C(/C#N)C(=O)NCc3ccco3)n(-c3ccccc3)c2=O)cc1	5.0	8.3	26.9*	-26.2	3.2	-250.0
O=C(Nc1cccc(CNCCc2c[nH]c3ccccc23)c1)c1ccccc1Cl	x	x	-2.5	x	x	x
CC(=O)c1c(C)[nH]c(C(=O)OC(C)C(=O)Nc2cc(S(=O)(=O)N3CCCCC3)ccc2Cl)c1C (stereo not given)	10.2	-3.1	1.7	16.9	4.3	-2.4
O=C(O)c1ccc(Oc2c(C(F)(F)F)oc3cc(O)ccc3c2=O)cc1	-2.9	-13.2	24.4*	-12.1	16.6	-3.1
O=C(Nc1ccc2nc(-c3cccs3)c(-c3cccs3)nc2c1)NC1CC1	-6.6	-73.4	121.1*	-15.0	7.3	-12.6
COc1ccc(S(=O)(=O)N2CC(O)CC2C(=O)Nc2cccnc2)cc1 (stereo not given)	-7.9	0.2	u	2.0	6.0	0.5
COc1ccc(-c2ccc(C#N)c(SCC(=O)Nc3sc4c(c3C#N)CCC4)n2)cc1OC	-28.7	-66.6	-0.7	91.6*[fluorescence artefact?]	-0.7	-43.5
COC(=O)c1c(NC(=O)Cc2ccc(OC)c(S(=O)(=O)N3CCOCC3)c2)sc(C)c1C	x	x	0.2	x	x	x
CC(=O)Nc1ccc2ccccc2c1	-2.5	2.7	2.0	92.1*[fluorescence artefact?]	-1.9	1.7
N=c1c(C(=O)NCc2ccc(F)cc2)cc2c(=O)n3ccccc3nc2n1Cc1cccnc1	-14.5	59.0*	180.6*	13.4	10.9	19.5
COc1ccc(-n2c(O)c(C=Nc3ccccc3)c3ccccc3c2=O)cc1OC	-16.6	71.4	-4.1	32.1	17.5	22.5
Nc1ccc2[nH]ncc2c1	-6.9	56.9*	u	1.8	3.9	20.2
CCOc1ncccc1C(=O)N1CCN(c2cccc(C)c2C)CC1	8.5	-1.6	4.1	87.6*	-9.1	-1.9
O=C(O)c1cc(O)c2c(c1)C(=O)c1cccc(O)c1C2=O	11.1	-235.0	-17.9	74.2*	-0.3	-40.2
Cc1nc(N2CCN(C)CC2)[nH]c(=O)c1Cc1cccc2ccccc12	-5.5	1.4	-2.1	2.5	-0.5	-0.3
COc1ccc2nc(/C(C#N)=C\c3ccc(C(=O)O)cc3)[nH]c2c1	-12.2	-83.0	-12.4	-1.9	-82.9	-177.2
O=C(Nc1ccccc1)NC1CCCCNC1=O (stereo not given)	-2.7	-2.9	-2.9	-0.3	15.0	-0.9
C/C=C\C(=O)Nc1cccc(C2=NOC3(C2)C[C@H](C(N)=O)N(C(=O)[C@H]2CCC(=O)N2)C3)c1 (stereo not given in full)	-8.6	3.3	6.7	1.1	36.5	1.9
Cc1cc(-c2ccccc2)nc(=O)[nH]1	-12.4	-1.3	-5.0	74.0*	-1.1	16.5
